Measurements taken from the array DNA melting data of Ke et al. (doi:10.1101/2024.01.08.574731).

Key:
[1] = melting temperature; fluorescence melt of hairpins on a sequencing array, two-state fit, raised by 9.35 °C to match UV melts; conditions: sodium 0.088 M
How it was run: (§1)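 With Cy3 and quencher oligos annealed, library hairpins on a sequenced MiSeq flow cell were imaged for Cy3 fluorescence in 50 mM Na-HEPES pH 8.0, 25 mM NaCl, in 2.5 °C steps up to 60 °C. Melting temperature and folding enthalpy were derived from bootstrapped two-state fits of signals normalised to pre-quench Cy3 and to control constructs. Four replicates were combined by inverse variance, with fitted temperatures raised by 9.35 °C to match UV melts.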

[2] = folding enthalpy; higher = less favourable; fluorescence melt of hairpins on a sequencing array, two-state fit; conditions: sodium 0.088 M
How it was run: as §1

| Sequence | Tm [1] | folding enthalpy [2] |
| --- | --- | --- |
| GGCGCTACGAAAGTAGCC (((..(((....)))))) | 49.4 °C | -9.44 kcal/mol |
| GCCTCCGAAAGGAGTGGC ((((((....)))..))) | 50.3 °C | -17.1 kcal/mol |
| GTGAAGCGAAAGCTACAC (((.(((....))).))) | 55.7 °C | -30.1 kcal/mol |
| GCGGTGCGAAAGCCCTGC ((.(.((....)).).)) | 49.5 °C | -21.2 kcal/mol |
| GGGTTCGGAAACGGACTC (.((.((....)).)).) | 39.1 °C | -25.9 kcal/mol |
| GGACAGGGAAACCTGCCC ((.((((....)))).)) | 48.2 °C | -22.3 kcal/mol |
| GATCGACGAAAGTCATC (((.(((....)))))) | 33.1 °C | -12.7 kcal/mol |
| GTACGGGGAAACCTGTAC ((((.((....)).)))) | 49.7 °C | -35.9 kcal/mol |
| GCCGACGGAAACATCGGC (((((.(....).))))) | 53 °C | -38.6 kcal/mol |
| GTGCGCGAAAGCGAGCAC ((((((....)))..))) | 57.7 °C | -25.5 kcal/mol |
| GTAGCTGAAAAGCTAC ((((((....)))))) | 60 °C | -37.9 kcal/mol |
| GCTGGGGGAAACCCCGGC ((.((((....)))).)) | 65.5 °C | -33.8 kcal/mol |
| GACGGACGAAAGTCAGTC (((.(((....))).))) | 59.5 °C | -37.5 kcal/mol |
| GACGGAGGAAACTCTGTC (((.(((....))).))) | 48 °C | -39.4 kcal/mol |
| GGTTCTGGAAACAAAACC ((((.((....)).)))) | 28.5 °C | -16.3 kcal/mol |
| GGGCCGGGAAACCAGCCC ((((.((....)).)))) | 54.3 °C | -49.3 kcal/mol |
| GCCGTTACGAAAGTAGGC (((..(((....)))))) | 54.8 °C | -33.1 kcal/mol |
| GCCGTAACGAAAGTTGGC (((..(((....)))))) | 49.4 °C | -20.9 kcal/mol |
| GCTCCCGAAAGGGACAGC ((((((....)))..))) | 44.7 °C | -12.6 kcal/mol |
| GGCGTCGAAAGACCGGCC ((((((....)))..))) | 51 °C | -19.4 kcal/mol |
| GCTTTGCGAAAGCTCAGC (((..((....))..))) | 44.3 °C | -14.4 kcal/mol |
| GTGCGGGGAAACTCGCAC (((((.(....).))))) | 61.2 °C | -40.1 kcal/mol |
| GAGATCGCGAAAGCGCTC (((..(((....)))))) | 33.6 °C | -8.57 kcal/mol |

| Sequence | Tm [1] | folding enthalpy [2] |
| --- | --- | --- |
| GATCGAGATCTCGATC ((((((....)))))) | 55.7 °C | -50.6 kcal/mol |
| GTAATAGAAATATTAC ((((((....)))))) | 32 °C | -16.6 kcal/mol |
| GCAAGAGGAAACTCTTGC (((((((....))))))) | 64.9 °C | -40.5 kcal/mol |
| GATCTGAGACCAGATC ((((((....)))))) | 44.5 °C | -32.9 kcal/mol |
| GAGTCCGGAAACGGGCTC (((.(((....))).))) | 63.3 °C | -33 kcal/mol |
| GTGACGGGAAACCGTCGC (.(((((....))))).) | 62.6 °C | -24.8 kcal/mol |
| GTAGCTCGAAAGAGATAC (((.(((....))).))) | 54.9 °C | -43.5 kcal/mol |
| GATATCGGAAACGGTATC ((((.((....)).)))) | 44 °C | -29.8 kcal/mol |
| GGTGAGGGAAACTTCACC (((((.(....).))))) | 46.8 °C | -32.1 kcal/mol |
| GCAACGCGAAAGCTTCGC ((.(.((....)).).)) | 30 °C | -8.73 kcal/mol |
| GATGTTGGAAACAATATC (((.(((....))).))) | 37.5 °C | -27.1 kcal/mol |
| GCACTGCGAAAGCTATGC (((..((....))..))) | 40.3 °C | -16.7 kcal/mol |
| GAATTCGGAAACGAGTTC (((.(((....))).))) | 43.9 °C | -32.5 kcal/mol |
| GTTGACCCGAAAGGGAAC (((..(((....)))))) | 37.8 °C | -14.3 kcal/mol |
| GACAACCGAAAGGTGGTC (((.(((....))).))) | 59.2 °C | -35.3 kcal/mol |
| GATCCCAACTGGGATC ((((((....)))))) | 63.4 °C | -39.5 kcal/mol |
| GGGTGTGGAAACACACTC (.(((((....))))).) | 55.4 °C | -23.5 kcal/mol |
| GCCCCACGAAAGTGGGC (((.(((....)))))) | 65.5 °C | -10.9 kcal/mol |
| GTGCCCGAAAGGGTTCAC ((((((....)))..))) | 41.1 °C | -11.8 kcal/mol |
| GTATCCGAAAGGATCTAC ((((((....)))..))) | 39.1 °C | -13.7 kcal/mol |
| GGAAACGAAAGTTTCTCC ((((((....)))..))) | 45.9 °C | -13.8 kcal/mol |
| GCCCGCGAAAGCGCCGGC ((((((....)))..))) | 52.3 °C | -17.5 kcal/mol |
| GGCAGGCGAAAGCCCGCC (((.(((....))).))) | 66.2 °C | -22.8 kcal/mol |

| Sequence | Tm [1] | folding enthalpy [2] |
| --- | --- | --- |
| GCTTGAGGAAACTCAGGC ((.((((....)))).)) | 47.6 °C | -32.9 kcal/mol |
| GCCTTTGGAAACAAAAGC ((.((((....)))).)) | 29.3 °C | -12.2 kcal/mol |
| GTGGCAACGAAAGTTCAC (((..(((....)))))) | 27.8 °C | -7.15 kcal/mol |
| GAACACGAAAGTGATTC ((((((....))).))) | 37.2 °C | -18.1 kcal/mol |
| GATCCAGCATGGATC ((((((...)))))) | 61.1 °C | -45.4 kcal/mol |
| GCGTTTGCGAAAGCACGC (((..(((....)))))) | 55.2 °C | -22.6 kcal/mol |
| GCCAGGCGAAAGCGTTGC ((.(.((....)).).)) | 34.2 °C | -16.6 kcal/mol |
| GACACCGAAAGGTCTGTC ((((((....)))..))) | 35.2 °C | -16.6 kcal/mol |
| GGAACAGCGAAAGCTTCC (((..(((....)))))) | 35.5 °C | -18.4 kcal/mol |
| GCAACCGAAAGGTGTTGC ((((((....)))..))) | 50 °C | -19 kcal/mol |
| GAGCAAGGAAACTTGCTC (((((((....))))))) | 63.8 °C | -40.4 kcal/mol |
| GCGGACGAAAGTCCCCGC ((((((....)))..))) | 45.8 °C | -12.7 kcal/mol |
| GGGGTCGAAAGACTTCCC ((((((....)))..))) | 39 °C | -15.6 kcal/mol |
| GCATGGCGAAAGCCCTGC (((.(((....))).))) | 53 °C | -45.3 kcal/mol |
| GGGTATGCGAAAGCACCC (((..(((....)))))) | 50.4 °C | -21.2 kcal/mol |
| GGATGGACGAAAGTCTCC (((..(((....)))))) | 32.5 °C | -13.6 kcal/mol |
| GATCTTGGAAAGATC ((((((...)))))) | 51.9 °C | -34.5 kcal/mol |
| GCCCGGGGAAACCCGGAC (.(((((....))))).) | 51.3 °C | -13.4 kcal/mol |
| GATCTCACCCGAGATC ((((((....)))))) | 53.1 °C | -39.5 kcal/mol |
| AAGGGGAAACCCTT (((((....))))) | 46 °C | -13.8 kcal/mol |
| GGAATTGGAAACGATTCC (((((.(....).))))) | 45.6 °C | -34.4 kcal/mol |
| GCTGTGACGAAAGTCAGC (((..(((....)))))) | 47 °C | -15.1 kcal/mol |
| AGTTCGAAAGAACT (((((....))))) | 55.4 °C | -20.8 kcal/mol |

| Sequence | Tm [1] | folding enthalpy [2] |
| --- | --- | --- |
| GATCGTCCGACGATC ((((((...)))))) | 53.9 °C | -40.9 kcal/mol |
| GTGGTTGGAAACAGCTAC ((.(.((....)).).)) | 33.1 °C | -23.3 kcal/mol |
| CGACCGGAAACGGGTTCG ((((((....)))..))) | 38.9 °C | -21.4 kcal/mol |
| GATCCTCATAGGATC ((((((...)))))) | 53.1 °C | -37.4 kcal/mol |
| GGTAACGAAAGTTACC ((((((....)))))) | 64.1 °C | -34.7 kcal/mol |
| GATCTCAGCAGAGATC ((((((....)))))) | 58.2 °C | -31.9 kcal/mol |
| GGCTAGGGAAACCTAGTC (.(((((....))))).) | 48.8 °C | -41.7 kcal/mol |
| GCTGAAGGAAACTTCAGC (((((((....))))))) | 62.4 °C | -41.1 kcal/mol |
| GTAGCTGGAAACAGTTGC (.(.(((....))).).) | 30.8 °C | -14.5 kcal/mol |
| GGCTGGGGAAACCTAGCC ((((.((....)).)))) | 56.2 °C | -42.8 kcal/mol |
| GACTAACGAAAGTTGTC (((.(((....)))))) | 42.4 °C | -24.1 kcal/mol |
| GTGAGCCGAAAGGCACAC (((.(((....))).))) | 59.8 °C | -28.9 kcal/mol |
| GGTCCACGAAAGTGCACC (((.(((....))).))) | 44.5 °C | -25.9 kcal/mol |
| GTTAGTCGAAAGACCAAC (((.(((....))).))) | 37 °C | -19.1 kcal/mol |
| GCCGCGGGAAACCACGGC ((((.((....)).)))) | 63.6 °C | -38.4 kcal/mol |
| GATCGCTTACGCGATC ((((((....)))))) | 68.6 °C | -31.8 kcal/mol |
| GCCTACGAAAGTAGAGGC ((((((....)))..))) | 49.3 °C | -22.7 kcal/mol |
| GATGGCGAAAGCCTGATC ((((((....)))..))) | 33.6 °C | -11 kcal/mol |
| GTAACCGAAAGGTGTTAC ((((((....)))..))) | 35 °C | -12.6 kcal/mol |
| GCTCGGGGAAACTCGAGC (((((.(....).))))) | 58.5 °C | -44.2 kcal/mol |
| GTGCACGAAAGTGAACAC ((((((....)))..))) | 52 °C | -15.4 kcal/mol |
| GATCATGTGCATGATC ((((((....)))))) | 50.3 °C | -32.3 kcal/mol |
